GRK2 inh – human GRK2 inhibition via aptamer displacement. P25098. bead flow cytometry, FAM-aptamer displacement from GRK2. inhibition of aptamer binding, % at 10 µM. actives 0.59% (n = 330,000);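 active = inhibition of aptamer binding above 40%, roughly 3 SD of noise, on plates passing a quality check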;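 also: median bead fluorescence of bound FAM aptamer so fluorescent compounds give negative values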
B2AR ag – agonists of human beta-2 adrenergic receptor inducing internalization; P07550; Am2.2-beta2AR cells, FAP receptor internalization, flow cytometry; response, % (concentration not given with the values); actives 0.43% (n = 340,000);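 active = response above a set limit, near 3 SD of response in nonfluorescent compounds, cut at about 42% in these data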
Arr AP2 block – human beta-arrestin and AP2 interaction inhibition; FITC-arrestin peptide / GST-AP2 beads, flow cytometry; AP2 beta2 appendage carries R879A mutation; inhibition, % at 10 µM; actives 0.31% (n = 340,000); AID 504490;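 active = inhibition above a set limit, near 3 SD of compounds lacking own fluorescence, cut at about 54% in these data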;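 also: plate controls were DMSO wells for no effect and 5 µM unlabelled arrestin peptide for full effect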
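System: GST-AP2 R879A bound to glutathione beads, E. coli-expressed. Also added: 50 nM FITC-arrestin peptide. Schedule: compound with beads 12 min RT, then probe 1 h RT. Signal: bead flow cytometry, FITC channel. Read-out basis: percent response.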
H9c2 TAG inh – inhibitors of triacylglycerol accumulation. H9c2 cells, Nile Red lipid (TAG) fluorescence; cells loaded with 200 µM oleic acid. inhibition, % at 12.5 µM. actives 0.66% (n = 230,000);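 active = pattern-corrected inhibition of lipid staining of at least 50% with the nuclear-stain viability signal not falling by more than 50%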;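 also: 0% = DMSO wells and 100% = triacsin C control wells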
Hep lipid drop – modulators of hepatic lipid droplet formation. AML12 mouse hepatocytes, oleate lipid droplets, BODIPY imaging. inhibition, % at 6.5 µM. actives 0.4% (n = 240,000). AID 1656;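 active = lipid droplet intensity inhibited by at least 50%, with more than 500 cells counted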
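Material – AML12 mouse liver cells · Also added – oleate loading, 100 µM · Compound dosing – 6.5 µM single-point dosing · Times – overnight treatment with compound plus oleate · Measured by – fluorescence imaging, 20x objective, two fields per well · Read-out – percent inhibition of filter-corrected integrated lipid droplet intensity per well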
NTR1 agonist – activates human neurotensin receptor 1; actives 0.17% (n = 330,000); NTR1-U2OS beta-arrestin-GFP spot imaging, agonist mode; activation, % at 20 µM;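 active = activation at or above 40% of the spot to cytoplasm intensity ratio, with at least 20 cells analyzed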;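 also: 0% = DMSO without peptide and 100% = 100 nM NTR1 peptide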
Target sequence (P30989 whole entry, looked up): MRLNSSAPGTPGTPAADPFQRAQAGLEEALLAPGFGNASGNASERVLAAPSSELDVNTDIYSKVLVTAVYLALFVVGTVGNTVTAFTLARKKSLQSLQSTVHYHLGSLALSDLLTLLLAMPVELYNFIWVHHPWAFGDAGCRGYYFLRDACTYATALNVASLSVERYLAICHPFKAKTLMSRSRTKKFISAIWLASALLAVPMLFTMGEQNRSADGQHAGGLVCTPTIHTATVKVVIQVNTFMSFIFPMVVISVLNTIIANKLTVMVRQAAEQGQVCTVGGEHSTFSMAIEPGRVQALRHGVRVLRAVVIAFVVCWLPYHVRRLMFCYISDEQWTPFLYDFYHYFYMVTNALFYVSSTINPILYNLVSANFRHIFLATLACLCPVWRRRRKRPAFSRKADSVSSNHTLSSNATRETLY
Arr-AP2 CP1 – human beta-arrestin and AP2 interaction inhibition, cherry pick; shares compounds with Arr AP2 block; inhibition, % at 10 µM; AID 504908; GST-AP2 beads, FITC arrestin peptide binding, flow cytometry; GST-fused beta2-adaptin appendage, R879A mutant; actives 2% (n = 1,300);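 active = inhibition above a set limit, roughly 3 SD of non-fluorescent compound noise, cut at about 38% in these data; inactive = inhibition at or below that limit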;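 also: loss of bead fluorescence from 50 nM FITC arrestin peptide bound to appendage; 0% = negative control wells and 100% = excess unlabelled arrestin peptide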
GST GSH counter – GST-GSH bead binding interference, counter-screen | shares compounds with Arr AP2 block | GST-fluorescein binding to GSH beads, fluorescence | inhibition, % at 10 µM | actives 2% (n = 1,300);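 active = inhibition above 50%, about 3 SD of the inhibition seen with non-fluorescent compounds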;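 also: fluorescein maleimide labelled GST captured on 4 micron glutathione beads; higher means more loss of bead fluorescence from quenching or blocked binding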
Numbers without * were called inactive; . = no result given. Rows were chosen to be rich in hits. Some 2% of all compounds tested hit in one or more screens of this group.

SMILES	GRK2 inh	B2AR ag	Arr AP2 block	H9c2 TAG inh	Hep lipid drop	NTR1 agonist	Arr-AP2 CP1	GST GSH counter
CCOc1ccccc1NC(=O)Cn1c(=O)c(OCC)nc2cnccc21	2	0	-9	.	-1	0	.	.
O=C(C1=C(O)C(=O)N(CCN2CCOCC2)C1c1cccc(Br)c1)c1cc2ccccc2o1 (configuration not stated)	0	27	6	.	-6	2	.	.
CCCCC(=O)NC(c1ccc(Cl)cc1Cl)c1ccc2cccnc2c1O (configuration not stated)	3	15	6	.	.	4	.	.
NC(=O)c1ccc[n+](Cc2ccc(-c3ccccc3)cc2)c1	0	-13	1	.	.	0	.	.
COc1cc(OC)cc(C(=O)NCC(=O)OCc2nc3ccccc3s2)c1	4	16	55*	-12	-13	1	1	5
O=C(NCCc1ccccc1)C1CCC(=O)N(Cc2cccc(C(F)(F)F)c2)C1 (configuration not stated)	0	4	1	-1	-19	1	-5	1
O=c1oc2ccccc2c2c1C(c1ccc(Cl)cc1)Nc1ccc3ccccc3c1-2 (configuration not stated)	1	-4	85*	26	-14	3	-5	-1
COC(=O)c1ccccc1S(=O)(=O)N1CCC(C(=O)NCCC2=CCCCC2)CC1	9	-2	63*	8	.	0	-5	-1
CC(C)(C)[C@H]1C=C(C(=O)N2CCOCC2)O[C@@H](OCCCCO)C1	.	0	54*	-41	18	-1	-7	-2
COc1ccc(CCNC(=O)CN2CCN(Cc3ccc(F)cc3)C2=O)cc1OC	1	-13	5	-12	.	1	.	.
CCCn1c(SCC(=O)Nc2ccc(F)c(Cl)c2)nc(O)cc1=O	0	-1	55*	-11	.	1	-7	-6
N#Cc1sc2nc(-c3cccs3)cc(-c3ccc(Cl)cc3)c2c1N	4	-5	61*	.	.	12	-11	9
CCCCNC(=O)Cn1nc([N+](=O)[O-])c([N+](=O)[O-])c1C	0	-5	69*	15	-10	2	18	-5
CCC(C)(C)NC(=O)C(c1cccnc1)N(C(=O)c1csnn1)c1ccccc1 (configuration not stated)	0	-1	54*	-16	1	-1	0	-8
Cc1cc(C(=O)NC2CCCc3c2cnn3-c2ccccc2F)nc(C)n1 (configuration not stated)	3	6	-7	12	5	1	.	.
O=C(CCSc1ccc(Cl)cc1)N1CCN(S(=O)(=O)c2ccccc2)CC1	0	10	-5	-22	.	2	.	.
CC(C(=O)N1CCOCC1)N1C(=O)c2ccccc2C1=O (configuration not stated)	1	0	-11	-8	-1	0	.	.
O=C(N/N=C/c1ccc(F)cc1)c1cccc(NC(=O)c2ccccc2Cl)c1	0	10	-3	.	2	-2	.	.
O=c1[nH][nH]cc1C=Nc1ccccc1O	1	-4	3	2	.	-1	.	.
CCCCN1C(=O)/C(=C2/Sc3ccc(OC)cc3N2CC)SC1=S	5	6	-5	-9	6	6	.	.
O=C(O)COCC(=O)N1CCc2c([nH]c3ccccc23)C1C(F)(F)F (configuration not stated)	0	2	-20	.	.	-1	.	.
C[C@@H](C(=O)Nc1ccc2c(c1)OCCO2)n1c(=O)[nH]c2ccccc2c1=O	0	0	-9	.	0	0	6	-1
Cc1noc(C)c1S(=O)(=O)Nc1ccc2c(c1)C(=O)N([C@H](C)CO)C[C@H](C)[C@@H](CN(C)Cc1ccc(C(=O)O)cc1)O2	4	-6	60*	-1	.	2	7	10
CN(C)CCNCCCOc1ccccc1-c1ccccc1	0	.	.	.	-5	0	.	.
COc1ccccc1NC(=O)Nc1cnccn1	2	-3	17	.	16	0	23	-1
SMILES	GRK2 inh	B2AR ag	Arr AP2 block	H9c2 TAG inh	Hep lipid drop	NTR1 agonist	Arr-AP2 CP1	GST GSH counter
CC(=O)Nc1cccc(NC(=O)C2CC(=O)N(C3CCCCC3)C2)c1 (configuration not stated)	14	-3	61*	.	-3	0	9	-6
COc1ccc([C@H]2CC(=O)C=C(c3cccc(OC(F)(F)F)c3)C2)cc1	3	-4	11	-3	.	4	.	.
COc1cccc(CN2CC(C(=O)NCCCc3ccc(C)cc3)CCC2=O)c1 (configuration not stated)	4	-7	2	.	2	0	-9	1
COc1ccc(OC)c(NC(=O)c2cc3c(Cl)nc4ccccc4c3s2)c1	2	-6	104*	.	-4	7	-7	-11
Cn1c(=O)c(C(=O)NNC(=O)c2ccccc2Br)c(O)c2ccccc21	1	-12	56*	.	2	0	-7	4
CCOC(=O)C(=Cc1ccc(OCc2ccc([N+](=O)[O-])cc2)c(OC)c1)C(=O)OCC	4	25	81*	-17	-9	21	-21	-6
CCC(NC(=O)CCc1ccccc1)c1ccccc1 (configuration not stated)	8	-8	61*	1	-4	2	-1	-2
COCCNC(=O)C1CCCN(C(=O)c2nc(C)oc2C)CC1 (configuration not stated)	.	.	.	9	.	.	.	.
COc1ccc(OC)c(NC(=O)CSc2nnc(CCCO)n2-c2ccccc2)c1	3	2	90*	.	0	0	-9	-1
CCOCc1c(C(=O)NCc2ccccc2CN2CCCC2)oc2ccccc12	0	9	-4	-16	.	2	.	.
CCOc1ccccc1NC(=O)Cn1c(=O)c2ccccc2n(CC)c1=O	1	6	5	.	-23	1	7	-6
Oc1cc2c(cc1C(c1ccc(Br)cc1)N1CCCC1)OCO2 (configuration not stated)	.	13	60*	-3	4	4	11	18
COc1ccc(NC(=O)c2ccc(=O)[nH]c2)cc1S(=O)(=O)N1CCOCC1	.	-1	39	-11	.	0	3	-6

Assay outcomes as filed in PubChem BioAssay.
